Reference: ChEMBL document CHEMBL2169814, “Structure-based design, synthesis, and characterization of dual hotspot small-molecule HIV-1 entry inhibitors” (J Med Chem, 2012)
Calls of active or inactive are those of the source. No cut-off for these calls is given here.

How the values were obtained:
[1] = Inhibition of ampotrophic murine leukemia virus envelope glycoprotein assessed as inhibition of viral entry in canine Cf2Th cells expressing human CD4 and CCR5 after 2 to 4 hrs by luciferase activity based luminescence assay
[2] = test system: Envelope glycoprotein gp160 (Human immunodeficiency virus type 1 group M subtype B (isolate HXB2)(HIV-1)), P04578 [S375W]; experiment: Inhibition of recombinant HIV-1 YU2 envelope glycoprotein-120 S375W mutant assessed as inhibition of viral entry in canine Cf2Th cells expressing CD4/CCR5 after 2 to 4 hrs by luciferase activity based luminescence assay; assay type: cell-based; conditions: Human immunodeficiency virus 1
In short: (§1)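 Single-round luciferase-encoding recombinant HIV-1 pseudotyped with wild-type or mutant YU2 Env, made in 293T cells and dosed by RT units. Cf2Th/CD4-CCR5 cells seeded 24 h before. […] Cells lysed by freeze-thaw; luciferase read by luminometer.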

[3] = test system: Human immunodeficiency virus 1; experiment: Antiviral activity against HIV-1 clade B Env pseudovirus assessed as geometric mean titer for virus neutralization to infect human TZM-bl cells by luciferase assay; assay type: functional, organism-based; conditions: Human immunodeficiency virus 1, clade B
In short: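 Env-pseudoviruses made in 293T cells co-transfected with rev/env plasmid and env-deficient backbone (pSGΔ3env); supernatants harvested at 2 days, filtered. Virus (MOI ~0.01–0.1) preincubated 30 min at 37°C with serially diluted reagent (media with 10% DMSO), duplicate wells, then used to infect TZM-bl cells. Luciferase read-out; 5-parameter hill fit gives IC50/IC80; geometric mean titer across isolates.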

[4] = test system: Human immunodeficiency virus 1; experiment: Antiviral activity against HIV-1 YU2 infected in canine Cf2Th-CCR5 cells assessed as activation of viral infectivity after 2 to 4 hrs by luminometer relative to TS-II-224; assay type: functional, organism-based
[5] = test system: Human immunodeficiency virus 1; experiment: Increase in binding of minimal core of HIV1 YU2 gp120 into 17b in canine Cf2Th-CCR5 by SPR assay
[6] = Inhibition of recombinant HIV-1 YU2 envelope glycoprotein-120 assessed as inhibition of viral entry in canine Cf2Th cells expressing CD4/CCR5 after 2 to 4 hrs by luciferase activity based luminescence assay; assay type: cell-based, Human immunodeficiency virus 1
In short: as §1

[7] = Binding affinity to HIV-1 YU2 gp120 at 80 to 130 uM by VP-ITC analysis; set-up: species or system Human immunodeficiency virus 1
[8] = test system: Human immunodeficiency virus 1; experiment: Increase in binding of full length of HIV1 YU2 gp120 expressed into 17b in canine Cf2Th-CCR5 by SPR assay
[9] = test system: Human immunodeficiency virus 1; experiment: Antiviral activity against HIV-1 clade C Env pseudovirus assessed as geometric mean titer for virus neutralization to infect human TZM-bl cells by luciferase assay; assay type: functional, organism-based
In short: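 Env-pseudoviruses were made in 293T cells cotransfected with rev/env plasmid and the env-deficient pSGΔ3env backbone, then harvested at 2 days. Virus (MOI ~0.01–0.1) was preincubated 30 min at 37°C with serially diluted compound in medium containing 10% DMSO, in duplicate, then used to infect TZM-bl cells. Luciferase read-out; IC50 from a 5-parameter Hill fit; geometric mean across isolates.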

[10] = test system: Human immunodeficiency virus 1; experiment: Antiviral activity against HIV-1 YU2 infected in canine Cf2Th-CCR5 cells assessed as activation of viral infectivity after 2 to 4 hrs by luminometer relative to NBD-556; assay type: functional, organism-based
[11] = Inhibition of recombinant HIV-1 89.6 envelope glycoprotein-120 assessed as inhibition of viral entry in canine Cf2Th cells expressing CD4/CCR5 after 2 to 4 hrs by luciferase activity based luminescence assay; assay type: cell-based, Human immunodeficiency virus 1
In short: (§2)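 Single-round luciferase-reporter viruses were made in 293T cells with Gag-Pol packaging and Env plasmids (A-MLV Env plus rev), then normalized by RT activity. […] Cf2Th/CD4-CCR5 or CD4-CXCR4 targets were exposed for 2–4 h, cultured 48 h, lysed by freeze-thaw, and luciferase was read.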

[12] = Inhibition of recombinant HIV-1 HXBc2 envelope glycoprotein-120 assessed as inhibition of viral entry in canine Cf2Th cells expressing CD4/CCR5 after 2 to 4 hrs by luciferase activity based luminescence assay; assay type: cell-based, Human immunodeficiency virus 1
In short: as §2

[13] = Inhibition of recombinant HIV-1 JRFL envelope glycoprotein-120 assessed as inhibition of viral entry in canine Cf2Th cells expressing CD4/CCR5 after 2 to 4 hrs by luciferase activity based luminescence assay; assay type: cell-based, Human immunodeficiency virus 1
In short: as §2

[14] = Inhibition of recombinant HIV-1 KB9 envelope glycoprotein-120 assessed as inhibition of viral entry in canine Cf2Th cells expressing CD4/CCR5 after 2 to 4 hrs by luciferase activity based luminescence assay; assay type: cell-based, Human immunodeficiency virus 1
In short: as §2

[15] = Inhibition of recombinant HIV-1 ADA envelope glycoprotein-120 assessed as inhibition of viral entry in canine Cf2Th cells expressing CD4/CCR5 after 2 to 4 hrs by luciferase activity based luminescence assay; assay type: cell-based, Human immunodeficiency virus 1
In short: as §2

[16] = Cytotoxicity against canine Cf2Th-CD4-CCR5 assessed as cell viability at 1 to 100 uM after 48 hrs by luminometer; assay type: cell-based, Canis lupus familiaris; conditions: dog, thymocyte
In short: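 Cf2Th/CD4-CCR5 cells were seeded at 6×10^3/well 24 h ahead and exposed to compound at 1–100 μM (DMSO at 2% as control) for 2–4 h at 37°C. Medium was then topped up and cells were incubated 48 h at 37°C. After 30 min at room temperature, CellTiter-Glo was added for 5–10 min, and luminescence was read for 5 s.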

[17] = test system: Human immunodeficiency virus 1; experiment: Antiviral activity against HIV-1 YU2 infected in canine Cf2Th-CCR5 cells assessed as activation of viral infectivity after 2 to 4 hrs by luminometer relative to JRC-I-191; assay type: functional, organism-based

Structure (SMILES) | IC50 [1] [µM] | Activity [2] | IC50 [3] [µM] | Activity [4] | Activity [5] | IC50 [6] [µM] | Kd [7] [µM] | Activity [8] | Activity [9] | Activity [10] | IC50 [11] [µM] | IC50 [12] [µM] | IC50 [13] [µM] | IC50 [14] [µM] | IC50 [15] [µM] | Activity [16] | Activity [17]
N=C(N)N[C@@H]1Cc2ccccc2[C@H]1NC(=O)C(=O)Nc1ccc(Cl)c(F)c1 | > 100 | inactive | 8.9 | inactive | Active | 21.3 | 0.3 | Active | Active |  |  |  |  |  |  |  | 
CC1(C)CC(NC(=O)C(=O)Nc2ccc(Cl)c(F)c2)CC(C)(C)N1 | > 100 |  |  |  |  | 54.4 |  |  |  | Active |  |  |  |  |  |  | 
N[C@H]1Cc2ccccc2[C@@H]1NC(=O)C(=O)Nc1ccc(Cl)c(F)c1 | 56.9 |  |  | Active | Active | 53.9 |  | Active |  |  | 50 | 50 | 50 | 50 | 50 |  | 
N=C(N)N[C@H]1Cc2ccccc2[C@@H]1NC(=O)C(=O)Nc1ccc(Cl)c(F)c1.O=CO | > 100 | inactive | 7.9 | inactive | Active | 22.9 | 0.25 | Active | Active |  |  |  |  |  |  | Non-toxic | 
N[C@@H]1Cc2ccccc2[C@H]1NC(=O)C(=O)Nc1ccc(Cl)c(F)c1 | 85.9 |  |  | Active | Active | 86.9 | 1.1 | Active |  |  | 50 | 50 | 50 | 50 | 50 |  | 
CC1(C)CC(NC(=O)C(=O)Nc2ccc(Cl)cc2)CC(C)(C)N1 | > 100 |  | 29.3 |  |  | > 100 |  |  | Active |  |  |  |  |  |  |  | 
CC1(C)CC(NC(=O)C(=O)Nc2ccc(Br)cc2)CC(C)(C)N1 | > 100 |  |  |  |  | > 100 | 2.2 |  |  | Active |  |  |  |  |  |  | 
CN1C(C)(C)CC(NC(=O)C(=O)Nc2ccc(Cl)c(F)c2)CC1(C)C | 93.4 |  |  |  | Active | 48.8 |  | Active |  |  |  |  |  |  |  |  | Active
